Measurements reported in article PMC11822521 (ACS Omega, 2025).

Key:
VHR [1] = target: T1, VHR (Homo sapiens, UniProt P51452); test: Michaelis–Menten kinetic assay of VHR with OMFP; assay type: biochemical; details: read-out: Michaelis–Menten constant (Km); OMFP as substrate of VHR
Procedure, shortened: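 Full-length human His8-VHR expressed in E. coli, fixed at 2.5 nM, with OMFP titrated. Enzyme preincubated 20 min at room temperature, then substrate added. Fluorescence (ex 485/em 535 nm) read kinetically for 10 min. Initial velocities were background-corrected against no-enzyme wells and fitted to the Michaelis–Menten equation.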

VHR [2] = target: T1, VHR; test: VHR dose–response inhibition assay with OMFP substrate; assay type: biochemical
Procedure, shortened: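 Ten-point curves, 100 μM to 5 nM final, in triplicate, with DMSO vehicle. Human His8-VHR (2.5 nM final) in pH 6 Bis-tris buffer with DTT and Tween-20 was preincubated with compound 20 min at room temperature. Reaction started with OMFP (6 μM final) and read at ex 485/em 535 nm for 10 min. Slopes were normalized to no-enzyme and vehicle controls and fitted to a four-parameter variable-slope model.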

VHR [3] = target: T1, VHR; test: Isothermal titration calorimetry; assay type: binding; details: dissociation constant (KD), ITC; mean of two independent experiments ± SEM
Procedure, shortened: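 Run at 25 °C on full-length human VHR (His8-tagged, E. coli-expressed, Ni-NTA purified). Protein was 60–285 μM in PBS with 5% DMSO in the cell. Test compound (0.3–5 mM in the same buffer) was added as 20 injections of 6 μL. Baseline came from compound injected into buffer alone. KD was the mean of two independent runs.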

T1 sequence (P51452 whole entry): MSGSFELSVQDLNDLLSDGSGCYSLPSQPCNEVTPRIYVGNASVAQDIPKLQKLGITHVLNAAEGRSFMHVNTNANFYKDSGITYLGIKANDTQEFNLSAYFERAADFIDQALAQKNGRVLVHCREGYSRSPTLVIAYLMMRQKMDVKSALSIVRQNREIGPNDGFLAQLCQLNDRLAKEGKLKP

Row | Km (VHR [1]) [µM] | IC50 (VHR [2]) [µM] | Kd (VHR [3]) [µM] | SMILES
1 | 5.4 |  |  | COc1ccc2c(c1)Oc1cc(OP(=O)(O)O)ccc1C21OC(=O)c2ccccc21 (stereo not drawn) [OMFP, 3-O-methylfluorescein phosphate]
2 |  | 4.1 ± 1.8 | 7.6 ± 0.2 | O=P(O)(O)C(F)(F)c1cccc(-c2cccc(-c3cscn3)c2)c1 [SBP-4929, (Difluoro(3′-(thiazol-4-yl)-[1,1′-biphenyl]-3-yl)methyl)phosphonic Acid]
